Assay results published in ChEMBL document CHEMBL3232716, “Tailoring cytotoxicity of antimicrobial peptidomimetics with high activity against multidrug-resistant Escherichia coli” (J Med Chem, 2014).
pIC50: −log10 of the molar value. Values after ≈ are worked out from the molar mass of the structure shown. Square brackets hold non-standard residues; d marks the D form. Peptide text beside a SMILES is read from it. hArg = N=C(N)NCCCC[C@H](N)C(=O)O; Nspe = C[C@H](NCC(=O)O)c1ccccc1; Nphe = O=C(O)CNCc1ccccc1

Assays:
HeLa = assay: Cytotoxicity against human HeLa cells after 1 hr by MTS/PMS assay; assay type: cell-based
Procedure, shortened: (§1)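 Monolayers (passage 4–10) grown ~21–25 h to ~90% confluence. Seeding per well: HeLa 8000, HepG2 23 000, NIH 3T3 22 000, IEC-6 16 000, Caco-2 25 000. Cells washed with HBSS/10 mM Hepes pH 7.4 and exposed 1 h at 37 °C, 50 rpm, to compound 0–2000 μM in culture medium. MTS 240 μg/mL/PMS 2.4 μg/mL for 1.5–4 h, A492. Viability referenced to SDS and untreated controls; IC50 from one biological replicate in triplicate.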

HUVEC = assay: Cytotoxicity against HUVEC after 1 hr by MTS/PMS assay; assay type: cell-based; details: Homo sapiens
Procedure, shortened: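 HUVEC seeded at 15 000 cells/well on collagen-coated wells (0.6 μg/cm2), passage 4–10, grown to ~90% confluence over 21–25 h. Cells exposed to compound (0–2000 μM) in F-12K medium for 1 h at 37 °C. MTS 240 μg/mL with PMS 9.6 μg/mL in HBSS for 1.5–4 h, then A492. Viability referenced to 0.2% SDS and untreated cells; IC50 reported.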

Caco-2 = assay: Cytotoxicity against human Caco2 cells after 1 hr by MTS/PMS assay; assay type: cell-based; details: Caco-2, 1 h; procedure, shortened: as §1
Escherichia coli [1] = assay: Antibacterial activity against Escherichia coli ATCC 25922 after 18 hrs by microdilution broth method; assay type: functional
Procedure, shortened: (§2)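 CLSI broth microdilution. […] Incubated 35 °C in ambient air for 18 h. MIC taken as the lowest concentration with no visible growth versus the compound-free control. Reported as median and range of three independent biological replicates run on separate days.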

[2] = Hemolytic activity in human RBC after 1 hr; assay type: ADME, cell-based; details: Erythrocyte
Procedure, shortened: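 Fresh human erythrocytes washed in PBS pH 7.4. A 0.5% v/v suspension was mixed 1:1 with 2-fold dilutions of compound (8–1024 μM) and incubated 1 h at 37 °C, then centrifuged. Supernatant hemoglobin read at OD414. Melittin 400 μg/mL set 100% lysis and PBS set 0%. Value is the concentration giving 50% lysis.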

[3] = Cytotoxicity against mouse NIH/3T3 cells after 1 hr by MTS/PMS assay; assay type: cell-based; details: NIH3T3, 1 h; procedure, shortened: as §1
[4] = Cytotoxicity against rat IEC-6 cells after 1 hr by MTS/PMS assay; assay type: cell-based; details: IEC-6, 1 h; procedure, shortened: as §1
Escherichia coli [5] = assay: Antibacterial activity against NDM-1 producing Escherichia coli clinical isolate 74859898 after 18 hrs by microdilution broth method; assay type: functional
Enterococcus faecium = assay: Antibacterial activity against vancomycin-resistant Enterococcus faecium ATCC 700221 after 18 hrs by microdilution broth method; details: ATCC 700221, 18 h
HepG2 = assay: Cytotoxicity against human HepG2 cells after 1 hr by MTS/PMS assay; assay type: cell-based; details: HepG2, 1 h; procedure, shortened: as §1
[6] = Binding affinity to synthetic POPC/POPG liposomal membrane at 20 uM by circular dichroism analysis; assay type: physicochemical; details: artificial membrane
Procedure, shortened: (§3)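 CD spectra recorded with 20 μM test compound and 2 mM liposomes in 10 mM Tris buffer, pH 7.5. Liposomes were roughly 100 nm: POPC/POPG 7:3 (bacterial model) or POPC/POPG/cholesterol 5:3:2 (mammalian model). Lipid concentration was standardized by enzymatic phospholipid colorimetric assay.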

Escherichia coli [7] = assay: Antibacterial activity against extended-spectrum beta-lactamase producing multidrug-resistant and colistin-susceptible Escherichia coli CTX-M-15 clinical isolate Aar 11 after 18 hrs by microdilution broth method; assay type: functional
Staphylococcus aureus = assay: Antibacterial activity against methicillin-resistant Staphylococcus aureus ATCC 33591 after 18 hrs by microdilution broth method; assay type: functional; procedure, shortened: as §2
[8] = Binding affinity to cholesterol containing synthetic POPC/POPG liposomal membrane at 20 uM by circular dichroism analysis; assay type: physicochemical; details: artificial membrane; procedure, shortened: as §3
Acinetobacter baumannii = assay: Antibacterial activity against multidrug-resistant Acinetobacter baumannii clinical isolate E2-1228625 after 18 hrs by microdilution broth method; assay type: functional
Enterococcus faecalis = assay: Antibacterial activity against vancomycin-resistant Enterococcus faecalis ATCC 700221 after 18 hrs by microdilution broth method; assay type: functional
Procedure, shortened: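 CLSI broth microdilution. Incubated 35 °C in ambient air for 18 h. MIC taken as the lowest concentration with no visible growth versus the compound-free control. Reported as median and range of three independent biological replicates run on separate days.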

[9] = clinical isolate 74859898, 18 h
[10] = clinical isolate E2-1228625, 18 h

Molecule	pIC50 (HeLa)	pIC50 (HUVEC)	pIC50 (Caco-2)	MIC (Escherichia coli [1]; ATCC 25922, 18 h) [µM]	pIC50 [2]	pIC50 [3]	pIC50 [4]	MIC (Escherichia coli [5]; [9]) [µM]	MIC (Enterococcus faecium) [µM]	pIC50 (HepG2)	Activity [6]	MIC (Escherichia coli [7]; CTX-M-15, 18 h) [µM]	MIC (Staphylococcus aureus; ATCC 33591, 18 h) [µM]	Activity [8]	MIC (Acinetobacter baumannii; [10]) [µM]	further results
CC(=O)N[C@@H](CCCCN)C(=O)N(CCC(=O)N[C@@H](CCCCNC(=N)N)C(=O)N(CCC(=O)N[C@@H](CCCCN)C(=O)N(CCC(=O)N[C@@H](CCCCNC(=N)N)C(=O)N(CCC(=O)N[C@@H](CCCCN)C(=O)N(CCC(=O)N[C@@H](CCCCNC(=N)N)C(=O)N(CCC(=O)N[C@@H](CCCCN)C(=O)N(CCC(N)=O)Cc1ccccc1)Cc1ccccc1)Cc1ccccc1)Cc1ccccc1)Cc1ccccc1)Cc1ccccc1)Cc1ccccc1	4.11	3.34	3.45	1 (≈ 2.21 µg/mL)	< 2.99	3.76	3.58	1 (≈ 2.21 µg/mL)	16 (≈ 35.4 µg/mL)	3.94	Not Active	1 (≈ 2.21 µg/mL)	16 (≈ 35.4 µg/mL)	Not Active	4 (≈ 8.84 µg/mL)	–
CC(=O)N[C@@H](CCCCN)C(=O)N(CC(=O)N[C@@H](CCCCNC(=N)N)C(=O)N(CC(=O)N[C@@H](CCCCN)C(=O)N(CC(=O)N[C@@H](CCCCNC(=N)N)C(=O)N(CC(=O)N[C@@H](CCCCN)C(=O)N(CC(=O)N[C@@H](CCCCNC(=N)N)C(=O)N(CC(N)=O)Cc1ccccc1)Cc1ccccc1)Cc1ccccc1)Cc1ccccc1)Cc1ccccc1)Cc1ccccc1 (Ac-K[Nphe][hArg][Nphe]K[Nphe][hArg][Nphe]K[Nphe][hArg][Nphe]-NH2)	3.50	< 3.00	< 3.00	2 (≈ 3.67 µg/mL)	< 2.99	3.20	3.20	1 (≈ 1.84 µg/mL)	32 (≈ 58.8 µg/mL)	3.16	Not Active	2 (≈ 3.67 µg/mL)	64 (≈ 118 µg/mL)	Not Active	64 (≈ 118 µg/mL)	–
CC(=O)N[C@@H](CCCCN)C(=O)N(CC(=O)N[C@@H](CCCCNC(=N)N)C(=O)N(CC(=O)N[C@@H](CCCCN)C(=O)N(CC(=O)N[C@@H](CCCCNC(=N)N)C(=O)N(CC(=O)N[C@@H](CCCCN)C(=O)N(CC(=O)N[C@@H](CCCCNC(=N)N)C(=O)N(CC(=O)N[C@@H](CCCCN)C(=O)N(CC(N)=O)[C@@H](C)c1ccccc1)[C@@H](C)c1ccccc1)[C@@H](C)c1ccccc1)[C@@H](C)c1ccccc1)[C@@H](C)c1ccccc1)[C@@H](C)c1ccccc1)[C@@H](C)c1ccccc1 (Ac-K[Nspe][hArg][Nspe]K[Nspe][hArg][Nspe]K[Nspe][hArg][Nspe]K[Nspe]-NH2)	4.68	3.84	3.74	1 (≈ 2.21 µg/mL)	–	4.17	4.52	1 (≈ 2.21 µg/mL)	4 (≈ 8.84 µg/mL)	4.46	Not Active	2 (≈ 4.42 µg/mL)	16 (≈ 35.4 µg/mL)	Not Active	1 (≈ 2.21 µg/mL)	–
CC(=O)N[C@@H](CCCCNC(=N)N)C(=O)N(CC(=O)N[C@@H](CCCCN)C(=O)N(CC(=O)N[C@@H](CCCCNC(=N)N)C(=O)N(CC(=O)N[C@@H](CCCCN)C(=O)N(CC(=O)N[C@@H](CCCCNC(=N)N)C(=O)N(CC(N)=O)Cc1ccccc1)Cc1ccccc1)Cc1ccccc1)Cc1ccccc1)Cc1ccccc1 (Ac-[hArg][Nphe]K[Nphe][hArg][Nphe]K[Nphe][hArg][Nphe]-NH2)	3.30	< 3.00	< 3.00	8 (≈ 12.5 µg/mL)	–	< 3.00	3.01	8 (≈ 12.5 µg/mL)	128 (≈ 200 µg/mL)	3.01	Not Active	16 (≈ 25 µg/mL)	128 (≈ 200 µg/mL)	Not Active	> 128	–
CC(=O)N[C@@H](CCCCNC(=N)N)C(=O)N(CC(=O)N[C@@H](CCCCN)C(=O)N(CC(=O)N[C@@H](CCCCNC(=N)N)C(=O)N(CC(=O)N[C@@H](CCCCN)C(=O)N(CC(=O)N[C@@H](CCCCNC(=N)N)C(=O)N(CC(N)=O)[C@@H](C)c1ccccc1)[C@@H](C)c1ccccc1)[C@@H](C)c1ccccc1)[C@@H](C)c1ccccc1)[C@@H](C)c1ccccc1 (Ac-[hArg][Nspe]K[Nspe][hArg][Nspe]K[Nspe][hArg][Nspe]-NH2)	3.78	3.40	3.23	8 (≈ 13.1 µg/mL)	–	3.68	3.84	8 (≈ 13.1 µg/mL)	8 (≈ 13.1 µg/mL)	3.85	Not Active	8 (≈ 13.1 µg/mL)	32 (≈ 52.2 µg/mL)	Not Active	16 (≈ 26.1 µg/mL)	–
GENTAMICIN	–	–	–	–	–	–	–	–	–	–	–	–	–	–	–	MIC (Escherichia coli [1]): 0.25 µM; MIC (Escherichia coli [5]): > 128 µM; MIC (Enterococcus faecalis): > 128 µM; MIC (Escherichia coli [7]): 32 µM; MIC (Staphylococcus aureus): 0.5 µM; MIC (Acinetobacter baumannii): > 128 µM
